In ChEMBL document CHEMBL4513216, “Probing the Open Global Health Chemical Diversity Library for Multistage-Active Starting Points for Next-Generation Antimalarials” (ACS Infect Dis, 2020):

Test: Toxicity liver stage against HepG2, at 10uM
Assay type: cell-based
Design: test concentration 10 uM, cell line HepG2-A16-CD81EGFP
Details: human, HepG2-A16-CD81EGFP cells; read-out: INHIBITION
Procedure, shortened: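 Uninfected HepG2-A16-CD81EGFP cells, 3 × 10^3 per well, 1536-well, plated on prespotted compound at 10 μM final, parasite-free screening media added to match infected plates; puromycin 10 μM positive, DMSO 0.5% negative; run in parallel with 48 h PbLuc assay at 37 °C, 5% CO2; viability by CellTiter-Glo luminescence, normalized to controls.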

| Compound | cytotoxicity at 10 µM [%] |
| --- | --- |
| Cc1cc(N2CCC(O)CC2)nc(C)n1 | -74.7 |
| CN1C[C@@H](F)[C@@H](OCc2nc3ccccc3n2C)C1 | 0.876 |
| CN(CCC(O)c1ccccc1)Cc1ccccc1C#N (stereo not drawn) | 6.87 |
| COc1ccc(CN2CC(O)CN(C(=O)C3CCC3)CC2=O)cc1 (stereo not drawn) | -12.8 |
| COCCNC(=O)Cc1cnc(-n2cccc2)s1 | -3.35 |
| O=C(CCc1ccc(-n2cnnn2)cc1)Nc1nncs1 | -1.14 |
| O=C(CCCn1cnc2ccccc2c1=O)Nc1nc[nH]n1 | -4.84 |
| CCOc1ccc(NC(=O)NCC(C)(O)c2cccs2)cc1 (stereo not drawn) | -0.579 |
| COCC(=O)NCC(Cc1cccc(F)c1)n1cccc1 (stereo not drawn) | 2.55 |
| O=c1ccc2c([nH]1)CCN(S(=O)(=O)c1ccc3c(c1)CCCC3)C2 | -4.63 |
| Cc1cc(C(O)CCNC(=O)COc2ccccc2C)c(C)o1 (stereo not drawn) | 2.86 |
| O=C(C1CCOCC1)N1C[C@H]2CNC[C@H]2C1 | -8.58 |
| CCCS(=O)(=O)N1CCC2(CC1)COCCN(C(C)=O)C2 | 15.9 |
| CN1C(=O)CC2(CCN(S(=O)(=O)c3cccs3)CC2)c2ccccc21 | 1.86 |
| C[C@@H]1C[C@@H]2CCN(Cc3nccs3)C[C@H]2O1 | -3.15 |
| COCCN1CCCC12CCCN(c1nncs1)C2 (stereo not drawn) | 9.79 |
| O=S(=O)(C1CC1)N1CCn2c(Cn3cccn3)cnc2C1 | 12.4 |
| Cn1nc(CN2CCCC2)c2c1CN(C(=O)c1ccncc1F)CC2 | -154 |
| CCCS(=O)(=O)N1CCC2(CCCN(c3ncc(F)cn3)C2)C1 (stereo not drawn) | 13.4 |
| Fc1cccc(N2CCOC3(CCCN(c4cnccn4)C3)C2)c1 (stereo not drawn) | 5.89 |
| COc1cccc(CC(=O)N2Cc3nccn3CC(CN(C)C)C2)c1 (stereo not drawn) | -135 |
| O=C(c1cnccn1)N1CCC2(CCCN(Cc3ccoc3)C2)C1 (stereo not drawn) | -139 |
| Cc1ccc(-c2csc(N)c2C#N)c(C)c1 | 10.5 |

| Compound | cytotoxicity at 10 µM [%] |
| --- | --- |
| O=C(NCCN1CCC(c2cccs2)CC1)c1ccccc1C(F)(F)F | -20.2 |
| CN(C)C(=O)CO[C@@H]1CC[C@H]2[C@H]1OCCN2C(=O)C1CCOCC1 | -7.56 |
| COc1ccc(CCC(=O)N(C)Cc2c(C)nn(C)c2C)cc1 | -0.734 |
| CC(=O)Nc1ncc(S(=O)(=O)Nc2ccccc2)s1 | 6.72 |
| CCC(C)c1noc(C2CCN(C(=O)Cn3nc(C)cc3C)CC2)n1 (stereo not drawn) | 6.58 |
| CC1(c2ncc(CN3CCSCC3)cn2)CCCCO1 (stereo not drawn) | 2.12 |
| COc1ccc(S(=O)(=O)N2CCC[C@@H]3CN(C(=O)C4CC4)C[C@@H]32)cc1F | 3.75 |
| CN(C)C(=O)C1(c2cnccn2)CCCN1C(=O)Cc1ccsc1 (stereo not drawn) | -1.84 |
| O=C(NCC1(O)COCCN(Cc2cccc(O)c2)C1)c1ccccn1 (stereo not drawn) | -4.29 |
| CNC(=O)C1(CCCc2cccnc2)CCCCN1 (stereo not drawn) | 2.34 |
| Cc1ccc(-n2cnc(Cl)c2CO)cc1 | -0.303 |
| Cc1cnn(Cc2cccc(OCC(N)=O)c2)c1 | -2.84 |
| CCCN(CC1COc2ccccc2O1)C(=O)CCN1C(=O)CCC1=O (stereo not drawn) | -37 |
| N#Cc1ccc(CN2CCOCC2)cc1 | -9.32 |
| CN(CC(O)C(F)(F)F)C(=O)Nc1cccc(C(F)F)c1 (stereo not drawn) | 5.46 |
| CN(C)c1cccc(C(=O)Nc2ccn(CCc3ccncc3)n2)c1 | 0.209 |
| O=C(NCCNCc1cccc2c1OCCCO2)C1CCCC1 | 8.08 |
| O=C(C1CC1)N1CCC(c2nc(-c3ccccc3)n[nH]2)CC1 | -4.15 |
| CC(=O)c1cccc(NC(=O)CN2CCCCC2C(=O)N2CCCC2)c1 (stereo not drawn) | -8.82 |
| Cc1ccc(N2CCCC(N(C)Cc3nc(C)c(C)o3)C2)nn1 (stereo not drawn) | 3.15 |
| CSC(C)(C)CNC(=O)NC1CCN(CC=C(C)C)CC1 | -6.45 |
| O=C(CCN1CCCC1c1cccc2c1OCCO2)N1CCCCC1 (stereo not drawn) | 2.43 |
| CCC(=O)NC1CCN(c2cccc(OC(F)(F)F)c2)C1=O (stereo not drawn) | -11.5 |

| Compound | cytotoxicity at 10 µM [%] |
| --- | --- |
| Cc1nn(C)c(C)c1OCC(=O)NCC(O)c1ccco1 (stereo not drawn) | -4.71 |
| CCNC(=O)N1CCC(n2ccc(C(F)(F)F)n2)CC1 | 10.5 |
| CCc1cc(NC(=O)C(c2cccc(F)c2)N2CCOCC2)[nH]n1 (stereo not drawn) | -10.3 |
| CC(C(=O)NCc1cn2cc(Br)ccc2n1)S(C)(=O)=O (stereo not drawn) | -16.4 |
| CC(NC(=O)c1csnn1)c1ccc(OCC2CC2)c(F)c1 (stereo not drawn) | -1 |
| O=C(NCCCOCC1CCCO1)c1cccnc1N1CCOCC1 (stereo not drawn) | 3.68 |
| CC(C)(C)c1noc(CNc2ccccc2N2CCC(O)CC2)n1 | 0.965 |
| O=C(O)[C@H]1CCCN1CCOc1cccc(Cl)c1 | 17 |
| CC(C)(C)CC(=O)NCCCn1cncn1 | -4.34 |
| O=c1c2cccnc2cnn1CC(O)c1cccc(C(F)(F)F)c1 (stereo not drawn) | -3.67 |
| O=C(Nc1ccc(Cn2cccn2)cc1)N1CCC2(CC1)OCCO2 | 6.09 |
| Cc1nn(CC(=O)Nc2cccc(F)c2)c(N)c1C#N | 17.9 |
| Cc1nc(CNC(=O)Nc2ccc3c(ccn3CCN(C)C)c2)no1 | -21.8 |
| O=C(CN1CCCc2c(F)cc(Br)cc21)N1CCCC1 | -1.26 |
| CNC(=O)CN(C(=O)c1ccc(SC)o1)c1cccc(F)c1 | 10.3 |
| CC(C)c1ncc(Cl)c(C(=O)N2CCN(C3CC3)CC2)n1 | 3.78 |
| CCc1nc(C(=O)N2CCN(C)c3ccccc32)c[nH]1 | 1.16 |
| Cc1cc2ccccc2n1CC(=O)Nc1ccnn1CC1CCOC1 (stereo not drawn) | 7.77 |
| O=C1C(N2CCN(c3ccc(O)cc3)CC2)CCN1C1CCOCC1 (stereo not drawn) | 12.6 |
| O=C(c1ccsc1)N1CCN(CC(O)c2cccc(F)c2)CC1 (stereo not drawn) | -46.7 |
| Cc1cc(NC(=O)C(c2cccc(F)c2)N2CCOCC2)ccn1 (stereo not drawn) | 0.278 |
| CSCC(CCO)NC(=O)Nc1cc(C)ccc1C (stereo not drawn) | -17 |
| CC(C)CNC(=O)c1ccc2nnc(C3CCN(S(C)(=O)=O)C3)n2c1 (stereo not drawn) | 5.09 |

| Compound | cytotoxicity at 10 µM [%] |
| --- | --- |
| CC(=O)c1cn(CC(=O)N2CCC(O)(CO)CC2)c2ccccc12 | 1.13 |
| Cc1nc2c(c(N3CCCOCC3)n1)CCN(c1nccs1)CC2 | 3.08 |
| Cc1nc2c(C)cccc2cc1C(=O)N1CCC2(CC1)NCCNC2=O | -0.0638 |
| Cc1cccc(C)c1OC1CN(Cc2cnc(N3CCCC3)nc2)C1 | 1.35 |
| CNc1ncc(CN(C)Cc2cc(O)c3cc(F)ccc3n2)cn1 | 1.95 |
| Cc1cc(-n2cccn2)ccc1CN1CCC(O)(CN2CCCCC2)C1 (stereo not drawn) | 6.2 |
| CC[C@H]1COCCN1C(=O)c1cnc(C(C)C)nc1C | 8.51 |
| CN(CC1Cc2ccccc2CN1C)C(=O)CSc1nccn1C (stereo not drawn) | -10.8 |
| CCC(C)Oc1ccc(CNCCNC(C)=O)cc1OC (stereo not drawn) | -8.09 |
| CC(C(=O)N(C)C)N1CCc2onc(-c3cccc(F)c3)c2C1 (stereo not drawn) | -6.93 |
| CCn1c(C)nnc1SCCNC(=O)c1cccc2ccnn12 | -54.6 |
| CCCc1nc(N2CCCC(CCOC)C2)c2cnn(C)c2n1 (stereo not drawn) | 12.1 |
| OCC1COCCN(Cc2cc(C3CCCCC3)no2)C1 (stereo not drawn) | 6.44 |
| COc1cccc2c1OCC(C(=O)NCCc1nc3c(s1)CCC3)C2 (stereo not drawn) | -39.6 |
| c1ccc(OCc2noc(CN3CCN(C4CCCC4)CC3)n2)cc1 | -6.66 |
| COCCN1CCC2(CC1)CC(c1ccccc1)C(=O)N2C (stereo not drawn) | 7.91 |
| Cc1nc(CNc2nc3c(s2)c(C)nn3C)cs1 | -109 |
| CCN(Cc1ccncc1)c1nc(C)nc2oc(C)nc12 | -50.6 |
| N[C@H]1CN(C(=O)c2cnc3cc(Cl)ccc3c2O)C[C@@H]1C1CC1 | -44.1 |
| CCCn1ccnc1CN1CCC(O)(CN2CCCCC2)C1 (stereo not drawn) | -6.12 |
| CC(C)Oc1cccc(CN2CCC(C(C)N3CCOCC3)CC2)c1 (stereo not drawn) | -5.84 |
| Cc1ncsc1CCCn1ccnc1-c1cc2n(n1)CCCNC2 | 3.28 |
| O=C1N(CCCc2ccccc2)CCCC1(O)CNCc1ccccc1 (stereo not drawn) | 10.4 |

| Compound | cytotoxicity at 10 µM [%] |
| --- | --- |
| CC(NCc1ccccc1Cl)c1ccc2[nH]c(=O)[nH]c2c1 (stereo not drawn) | -9.7 |
| O=C(CSc1ccccc1F)NS(=O)(=O)c1ccc2c(c1)OCCO2 | -4.36 |
| CC(=O)Nc1nc(C(=O)N2CCCC2c2noc(C(C)C)n2)cs1 (stereo not drawn) | -20.1 |
| CCn1ccnc1CN1CCCC1c1noc(C2CC2)n1 (stereo not drawn) | -17.4 |
| Cc1nc(C2CCCN(C(=O)c3cc(Cl)c[nH]3)C2)sc1C (stereo not drawn) | -21.5 |
| Cc1nc(C)n(C2CCCN(C(=O)c3c[nH]c(C(C)C)n3)C2)n1 (stereo not drawn) | -19.9 |
| Cc1ccc(CNC(=O)Nc2nnc(C)s2)cn1 | -0.243 |
| Cc1ccc(CC(=O)N2CCc3nnc(N(C)C)cc3C2)cn1 | -8.16 |
| Cc1nccn1C1CCCN(C(=O)c2cc3ccccc3[nH]2)C1 (stereo not drawn) | -12.2 |
| CC(C)c1nc(C2CCCN(Cc3nnc(C4CC4)o3)C2)no1 (stereo not drawn) | 5.65 |
| COCCc1noc(CN2CCCC(Cn3nc(C)nc3C)C2)n1 (stereo not drawn) | -6.41 |
| O=C(CN1CCOC(Cn2cccn2)C1)Nc1nncs1 (stereo not drawn) | 4.79 |
| CN(C)[C@@H]1CN(Cc2ccc(O)cc2)C[C@H]1c1cn(C)c2ccccc12 | 2.39 |
| CCC(C)[C@H](N)c1nnc(SCC(=O)Nc2ccc(Br)cc2)o1 (stereo partly drawn) | -3.48 |
| CNC(=O)CN1CC[C@H]2CN(C(=O)c3cc[nH]n3)C[C@H]2C1 | 0.53 |
| Cc1noc(C)c1CN1CCc2ncc(CN3CCCC3)n2CC1 | 0.78 |
| Cn1ccc(C(=O)N2CCC[C@]3(C[C@@H](OCc4ccccn4)CO3)C2)n1 | 0.333 |
| O=C(C1CCOCC1)N1CC[C@H]2[C@H]1CCN2c1nncs1 | -4.78 |
| CCc1nnc(CN2CCC(C3CCCCCN3C(C)=O)CC2)o1 (stereo not drawn) | -43 |
| CCOCc1cnc2n1CCN(Cc1nc(C)cs1)C2C (stereo not drawn) | 10.2 |
| CCn1cc2c(n1)CN(Cc1ccncc1)CC2COCC1CC1 (stereo not drawn) | 6.59 |
